In experiment [1] the test system is Rattus norvegicus. Description: Reduction in wrap restraint stress-induced defecation in rat diarrhea-predominant irritable bowel syndrome model at 30 to 100 mg/kg, po administered 1 hr prior to induction of stress. Format: functional, organism-based. The method in brief: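 Lightly anesthetized rats had upper bodies wrapped with adhesive tape, then returned to observation cages; feces counted 1 h after wrapping. Compound or vehicle given orally 1 h before restraint; unwrapped animals as normal group. n = 8 per group, mean (SD); Wilcoxon and nonparametric Dunnett's tests.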

For experiment [2], the target named is T1, 5-hydroxytryptamine receptor 3A (Homo sapiens, UniProt P46098).
T1 sequence (P46098 whole entry): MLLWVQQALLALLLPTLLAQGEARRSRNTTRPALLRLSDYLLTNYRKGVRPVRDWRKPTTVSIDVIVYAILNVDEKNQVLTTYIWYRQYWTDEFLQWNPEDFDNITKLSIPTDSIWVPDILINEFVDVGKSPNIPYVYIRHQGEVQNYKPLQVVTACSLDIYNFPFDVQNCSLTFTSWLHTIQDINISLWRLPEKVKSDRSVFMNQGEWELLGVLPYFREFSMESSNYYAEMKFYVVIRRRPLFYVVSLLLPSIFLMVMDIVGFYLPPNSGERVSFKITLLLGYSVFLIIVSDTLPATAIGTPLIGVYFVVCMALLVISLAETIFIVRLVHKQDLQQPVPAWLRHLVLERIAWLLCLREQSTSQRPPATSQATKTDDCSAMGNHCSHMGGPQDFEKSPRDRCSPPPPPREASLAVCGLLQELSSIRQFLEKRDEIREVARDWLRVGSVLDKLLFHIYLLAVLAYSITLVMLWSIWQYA
Kind of experiment: Displacement of [3H]BRL-43694 from human 5HT3 receptor expressed in HEK293 cells by liquid scintillation counting. The format is cell-based. The gist of the method:
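HEK-293 membranes expressing human 5-HT3 were incubated with 0.5 nmol/L [3H]BRL-43694 (final) for 60 min at 25 °C. Buffer: 50 mM Tris-HCl, 5 mM MgCl2, 1 mM EDTA, pH 7.5. Compound came from 270 μmol/L DMSO stock, diluted in buffer. Filtration was through GF/B presoaked in 0.5% polyethyleneimine, with two cold Tris washes. Run in duplicate or triplicate; percent inhibition calculated.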

Experiment [3] has as its target T2, 5-hydroxytryptamine receptor 1A (Homo sapiens, UniProt P08908).
T2 sequence (P08908 whole entry): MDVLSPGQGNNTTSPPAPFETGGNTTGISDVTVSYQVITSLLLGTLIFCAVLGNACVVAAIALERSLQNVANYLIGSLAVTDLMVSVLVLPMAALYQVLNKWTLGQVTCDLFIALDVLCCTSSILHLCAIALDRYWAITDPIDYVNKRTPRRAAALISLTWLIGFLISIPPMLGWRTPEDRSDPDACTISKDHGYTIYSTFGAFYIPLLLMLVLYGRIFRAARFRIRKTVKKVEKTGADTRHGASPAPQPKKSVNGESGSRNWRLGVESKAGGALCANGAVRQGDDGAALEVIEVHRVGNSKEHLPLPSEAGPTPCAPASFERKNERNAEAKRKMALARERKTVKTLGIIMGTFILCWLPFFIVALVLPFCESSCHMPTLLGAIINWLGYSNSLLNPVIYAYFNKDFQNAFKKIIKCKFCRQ
Kind of experiment: Displacement of [3H]8-OH-DPAT from human 5HT1A receptor expressed in CHO cells by liquid scintillation counting. Format: cell-based. The gist of the method:
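CHO-cell membranes with human 5-HT1A were incubated with 0.25 nmol/L [3H]8-OH-DPAT (final) for 60 min at 27 °C. Buffer: 50 mM Tris-HCl, 10 mM MgSO4, 0.5 mM EDTA, 0.1% ascorbic acid, pH 7.4. Compound came from 270 μmol/L DMSO stock, diluted in buffer. Filtration was through GF/C presoaked in 0.3% polyethyleneimine, with two cold Tris washes. Run in duplicate or triplicate; percent inhibition of binding calculated.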

Experiment [4] has as its target T2, 5-hydroxytryptamine receptor 1A. Kind of experiment: Agonist activity at human cloned 5HT1A receptor expressed in CHO cells assessed as stimulation of [35S]GTPgammaS binding after 30 mins by liquid scintillation counting. Format: functional, cell-based. The method in brief: (§1)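 Membranes from CHO cells expressing human 5-HT1A were diluted in 20 mM HEPES/3 mM MgCl2/120 mM NaCl, pH 7.4. They were preincubated with 20 μM GDP and test drug for 20 min at 30 °C, then held on ice for 15 min. [35S]GTPγS (100 pM) was added for 30 min at 30 °C. Samples were filtered, washed with cold HEPES/MgCl2 buffer, and bound radioactivity counted; EC50 and Emax reported.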
On the technique in general: GTPγS is a poorly hydrolysed GTP analogue; its binding reports G protein activation.

Experiment [5] deals with T3, 5-hydroxytryptamine receptor 1A (Homo sapiens) (UniProt P08908).
T3 sequence (whole entry): T2 sequence (P08908 whole entry)
Kind of experiment: Agonist activity at human cloned 5HT1A receptor expressed in CHO cells assessed as stimulation of [35S]GTPgammaS binding at 900 uL after 30 mins by liquid scintillation counting. Format: functional, cell-based. The method in brief: as §1

The target in experiment [6] is T4, 5-hydroxytryptamine receptor 3A (Cavia porcellus) (UniProt O70212).
T4 sequence (whole entry): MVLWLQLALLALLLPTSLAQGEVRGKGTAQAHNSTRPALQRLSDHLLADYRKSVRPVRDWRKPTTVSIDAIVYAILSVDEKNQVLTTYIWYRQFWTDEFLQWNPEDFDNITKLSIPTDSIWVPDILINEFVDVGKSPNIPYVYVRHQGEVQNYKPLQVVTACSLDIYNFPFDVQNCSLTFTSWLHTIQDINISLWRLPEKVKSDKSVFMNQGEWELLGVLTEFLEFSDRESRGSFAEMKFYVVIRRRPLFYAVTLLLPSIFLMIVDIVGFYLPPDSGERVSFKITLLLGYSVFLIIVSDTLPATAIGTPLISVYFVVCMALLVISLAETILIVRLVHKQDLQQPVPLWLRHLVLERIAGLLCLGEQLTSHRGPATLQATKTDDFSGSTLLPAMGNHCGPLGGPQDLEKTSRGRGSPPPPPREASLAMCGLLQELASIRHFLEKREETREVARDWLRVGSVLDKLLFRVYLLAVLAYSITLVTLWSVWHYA
Kind of experiment: Inhibition of 5HT3 receptor-mediated contraction of guinea pig ileum at 1 umol/L after 20 mins relative to control. The format is tissue-based. The method in brief:
(§2)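 Ileum strips in Tyrode solution at 37 °C, gassed 5% CO2/95% O2, isotonic contractions under 1 g load. After at least 3 stable contractions to 10 μM 2-methyl-5-HT, tissue exposed to compound or DMSO vehicle for 20 min, then 10 μM 2-methyl-5-HT re-added; contraction expressed as % inhibition of control.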

For experiment [7], the target named is T4, 5-hydroxytryptamine receptor 3A (Cavia porcellus). Description: Inhibition of 5HT3 receptor-mediated contraction of guinea pig ileum at 0.1 umol/L after 20 mins relative to control. The format is tissue-based. The gist of the method: as §2
In experiment [8] the test system is Rattus norvegicus. Description: Induction of 5HT1A receptor-mediated lower lip retraction behavior in rat at 10 mg/kg, iv after 30 mins. The format is functional, organism-based. Set-up: dose 10 mg/kg. The method in brief:
(§3)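 Rats were conditioned to test procedures over 2 weeks and acclimated to the test cage for 1 h. Vehicle was saline containing diluted HCl. Lower lip retraction and flat body posture were scored on a 0–3 scale at 5, 10, 20 and 30 min after dosing.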

For experiment [9], the system named is Rattus norvegicus. Kind of experiment: Induction of 5HT1A receptor-mediated behavioral activity in rat assessed as appearance of flat body posture at 10 mg/kg, iv after 30 mins. Format: functional, organism-based. Details: dose 10 mg/kg. The gist of the method:
as §3

For experiment [10], the system named is Rattus norvegicus. Description: Effect on 5HT1A receptor-mediated hypothermic effect in rat assessed as change in rectal temperature at 10 mg/kg, iv after 30 mins. Format: functional, organism-based. Details: dose 10 mg/kg. The method in brief: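 Rats were conditioned over 2 weeks and acclimated to the cage for 1 h before dosing (vehicle: saline with diluted HCl). Rectal temperature was recorded with a thermistor probe inserted 3 cm, before and 30 min after administration. The change in temperature was reported.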

The subject of experiment [11] is Rattus norvegicus. Description: […] activity in rat assessed as inhibition of 5HT-induced bradycardia at 100 ug/kg, iv by von Benzold-Jarisch reflex assay. Format: functional.

This is an account of results in ChEMBL document CHEMBL1275331, “Discovery of a novel 5-HT(3) antagonist/5-HT(1A) agonist 3-amino-5,6,7,8-tetrahydro-2-{4-[4-(quinolin-2-yl)piperazin-1-yl]butyl}quinazolin-4(3H)-one (TZB-30878) as an orally bioavailable agent for irritable bowel syndrome” (J Med Chem, 2010).

Calls of active or inactive are those of the source. No cut-off for these calls is given here.

The inhibition is the change of the read-out against control, counted positive when it falls. Consider `O=C1[C@@H]2[C@H]3CC[C@H](C3)[C@@H]2C(=O)N1CCCCN1CCN(c2ncccn2)CC1`, for which the inhibition result in [1] is “inactive”.

In general, IC50 refers to the point on the concentration scale where inhibition reaches its midpoint. A higher IC50 goes with weaker potency in that assay. Broadly, the EC50 is the concentration at which the effect is half-maximal. In general, Emax refers to the maximal effect, on the per cent scale that the assay sets. What is called inhibition in vivo is how much of the control response was suppressed. `Cc1cc(N2CCN(CCCCc3nc4c(c(=O)n3N)CCCC4)CC2)nc2ccccc12`: the IC50 was 59.1 nM in [2] and less than 10 nM in [3]. Moreover, the half-maximal effective concentration (EC50) in experiment [4] stood at 13.7 nM. The Emax in experiment [5] stood at 93.5%. Further, the inhibition was found to be 100% in experiment [6] and 97.1% in [7]. The outcome in experiment [8], in experiment [9] and in experiment [10] was inactive. Moreover, the inhibition in vivo at 0.1 mg/kg in experiment [11] came to 64.5%.
